Drawing on paper PMC9898299 (Heliyon, 2023), this text covers inhibition for six molecules.

The subject of one data set is U937 cells. The data set is described as follows: CellTiter-Glo Luminescent cell viability assay. In kind it is cell-based, human. Particulars: Homo sapiens, U-937, 72 h, read-out: Percent inhibition at different concentrations of compounds (antiproliferative). The procedure, abridged:
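Human myeloid leukaemia U937 cells exposed to a range of test compound concentrations for 72 h, with Mitomycin C as positive control and DMSO diluent as negative control. CellTiter-Glo reagent added at an equal volume to the medium, mixed 2 min for lysis, then held 10 min at room temperature before luminescence was read. Viability was computed as RLU test ×100/RLU control. Half-maximal inhibitory concentration was fitted from the dose series.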
(In general: Cellular ATP, detected with luciferase, serves as a proxy for viable cell number.)

Data set [1] is described as follows: LDH release cytotoxicity assay. Type of data set: cell-based. The following applies: human, U937 cells. In outline: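 U937 cells were plated in 96-well format and given various test compound concentrations, with Triton X100 as positive cytotoxicity control, for 4 h at 37 °C. Plates were spun 5 min at 1000 RPM, and supernatant was moved to a fresh plate with LDH detection reagent for 10 min at room temperature in the dark. Optical density was then read, and half-maximal concentration was derived from the doses.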
Background: Release of lactate dehydrogenase indicates damage to the cell membrane.

In the case of `COC(=O)COc1ccc(NC(=O)C2(c3ccc(Cl)cc3)CC2)cc1` [Compound 8m, Methyl 2-(4-(1-(4-chlorophenyl)cyclopropane-1-carboxamido)phenoxy)acetate], in the data set with U937 cells, the inhibition at 25 µM was 39%, the inhibition at 50 µM came out at 49%, the inhibition at 100 µM was 99% and the inhibition at 200 µM came to 101%. In addition, in data set [1], the inhibition at 4 h, 12.5 µM is -1%; the inhibition at 4 h, 25 µM is 1%; the inhibition at 4 h, 50 µM came out at 1%; the inhibition at 4 h, 100 µM was determined as 0%.
Take `COC(=O)COc1ccc(NC(=O)C2(c3ccc(Cl)cc3)CC2)c(C)c1` [Compound 8n, Methyl 2-(4-(1-(4-chlorophenyl)cyclopropane-1-carboxamido)-3-methylphenoxy)acetate]: in the data set on U937 cells, the inhibition at 25 µM turned out to be 28%, the inhibition at 50 µM was 33%, the inhibition at 100 µM was determined as 101% and the inhibition at 200 µM is 101%. Besides, in data set [1], the inhibition at 4 h, 12.5 µM was 0%; the inhibition at 4 h, 25 µM was -1%; the inhibition at 4 h, 50 µM worked out at 1%; the inhibition at 4 h, 100 µM was -1%.
With `COC(=O)COc1ccc(NC(=O)C2(c3ccc(Cl)cc3)CC2)cc1Br` [Compound 8o, Methyl 2-(2-bromo-4-(1-(4-chlorophenyl)cyclopropane-1-carboxamido)phenoxy)acetate], in the data set on U937 cells, the inhibition at 25 µM came out at 52%, the inhibition at 50 µM is 77%, the inhibition at 100 µM amounted to 102% and the inhibition at 200 µM was found to be 102%. Besides, in data set [1], the inhibition at 4 h, 12.5 µM was found to be 0%; the inhibition at 4 h, 25 µM is -2%; the inhibition at 4 h, 50 µM is -2%; the inhibition at 4 h, 100 µM was -4%.
Turning to `COC(=O)COc1cccc(NC(=O)C2(c3cccc(Br)c3)CC2)c1` [Compound 8p, Methyl 2-(3-(1-(3-bromophenyl)cyclopropane-1-carboxamido)phenoxy)acetate], in the data set with U937 cells, the inhibition at 25 µM worked out at 37%, the inhibition at 50 µM turned out to be 60%, the inhibition at 100 µM is 101% and the inhibition at 200 µM was 102%. In addition, in data set [1], the inhibition at 4 h, 12.5 µM is 0%; the inhibition at 4 h, 25 µM was -1%; the inhibition at 4 h, 50 µM came to 0%; the inhibition at 4 h, 100 µM was determined as 0%.
Consider `COC(=O)COc1ccc(NC(=O)C2(c3cccc(Br)c3)CC2)c(C)c1` [Compound 8r, Methyl 2-(4-(1-(3-bromophenyl)cyclopropane-1-carboxamido)-3-methylphenoxy)acetate], for which, in the data set on U937 cells, the inhibition at 25 µM was 27%, the inhibition at 50 µM was determined as 84%, the inhibition at 100 µM was determined as 100% and the inhibition at 200 µM was 101%. Moreover, in data set [1], the inhibition at 4 h, 12.5 µM was -1%; the inhibition at 4 h, 25 µM was -1%; the inhibition at 4 h, 50 µM is 1%; the inhibition at 4 h, 100 µM is -2%.
For the molecule `COC(=O)COc1ccc(NC(=O)C2(c3ccc(Cl)c(Cl)c3)CC2)cc1` [Compound 8s, Methyl 2-(4-(1-(3,4-dichlorophenyl)cyclopropane-1-carboxamido)phenoxy)acetate], in the data set with U937 cells, the inhibition at 25 µM came to 40%, the inhibition at 50 µM worked out at 64%, the inhibition at 100 µM stood at 102% and the inhibition at 200 µM worked out at 102%. Moreover, in data set [1], the inhibition at 4 h, 12.5 µM was 4%; the inhibition at 4 h, 25 µM turned out to be 0%; the inhibition at 4 h, 50 µM is -1%; the inhibition at 4 h, 100 µM was 0%.
